Shown are actives, neighbours in structure and some others; about 2.6% of the full set was active somewhere.
OX1R antag-1 = OX1R (HCRTR1) antagonists, primary screen, fluorescence, CHO/OX1R cells, Fluo-8 calcium, orexin A; inhibition, % at 5 µM; Orexin/Hypocretin receptor type 1 (Homo sapiens), O43613; Fluo-8 calcium fluorescence; 330,000 tested, 0.43% active;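 active means inhibition above its plate's threshold, mean inhibition of all tested compounds on the plate plus 3 SD, cut at about 37% in these data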
OX1R antag-2 = antagonists of human orexin 1 receptor (OX1R); Orexin/Hypocretin receptor type 1 (Homo sapiens), O43613; OX1R-expressing cells, FRET antagonist read-out; inhibition, % at 6.6 µM; 330,000 tested, 1.8% active; AID 485270, 2010; in the data active means inhibition mostly above about 38%, no sharp cut-off; inactive means mostly below about 40%
OXTR potentiator = human OXTR potentiators, primary screen, fluorescence, CHO-OTR cells, Fluo-8 calcium. Oxytocin receptor (Homo sapiens), P30559. Fluo-8 calcium fluorescence, potentiator mode; 0% = oxytocin EC15, 100% = EC100. activation, % at 3 µM. 320,000 tested, 0.061% active;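 active means activation above that plate's cutoff, the mean activation of tested compounds plus 3 SD, cut at about 6.6% in these data, passing the limit was not always enough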
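test system = CHO-OTR cells, human receptor | compound = single-point 3.0 µM | schedule = 6 min compound pre-incubation at room temperature, 100 s kinetic read | signal = Fluo-8 no-wash calcium dye fluorescence, excitation 470-495 nm, emission 515-575 nm | repeats = single well per compound, singlicate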
OXTR ag = human OXTR agonists, primary screen, fluorescence, CHO-OTR cells, Fluo-8 calcium; Oxytocin receptor (Homo sapiens), P30559; Fluo-8 calcium fluorescence; normalized: DMSO 0%, oxytocin 100%; activation, % at 3 µM; 320,000 tested, 0.32% active; AID 2435, 2010;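 active means activation above the mean of all tested compounds plus 3 SD, cutoff set per screening run, cut at about 20% in these data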;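 further: peak over basal fluorescence ratio from a 100 s FLIPR kinetic read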
V1R ag counter = agonists of human V1a receptor, primary screen, counter-screen for OXTR agonist project, fluorescence, CHO-V1R cells | Fluo-8 calcium fluorescence, agonist mode; 0% DMSO, 100% 3 nM vasopressin | activation, % at 3 µM | 320,000 tested, 0.25% active | AID 2797, 2010;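 active means activation above the mean activation of all tested compounds plus 3 SD, per screening run, cut at about 20% in these data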;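 further: signal is peak over basal fluorescence ratio across a 100 second FLIPR read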
Target sequence (P37288 whole entry, looked up): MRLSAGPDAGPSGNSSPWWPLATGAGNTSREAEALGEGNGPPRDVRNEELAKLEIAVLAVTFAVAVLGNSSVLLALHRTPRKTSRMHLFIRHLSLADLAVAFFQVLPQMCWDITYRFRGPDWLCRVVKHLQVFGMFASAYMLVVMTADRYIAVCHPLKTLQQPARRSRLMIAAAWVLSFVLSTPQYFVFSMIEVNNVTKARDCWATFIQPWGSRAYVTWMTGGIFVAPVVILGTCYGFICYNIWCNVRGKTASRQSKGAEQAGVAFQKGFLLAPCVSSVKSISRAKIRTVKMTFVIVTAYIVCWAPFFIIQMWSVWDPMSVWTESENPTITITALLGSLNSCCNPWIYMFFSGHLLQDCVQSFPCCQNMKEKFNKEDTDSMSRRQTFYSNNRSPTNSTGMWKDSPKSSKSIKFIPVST
CHO parental Ca = ATP-evoked calcium signal inhibitors, parental CHO, primary screen, counter-screen for OX1R antagonist project, cell-based, fluorescence, Fluo-8 calcium dye | parental CHO-K1, ATP-induced calcium, Fluo-8 fluorescence | inhibition, % at 5.6 µM | 330,000 tested, 0.63% active;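 active means inhibition above that plate's mean sample inhibition plus 3 SD, cut at about 26% in these data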
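Material: Parental CHO cells | Reagent: ATP | Compound dosing: Single nominal dose of 5.6 µM per compound | Detection: Intracellular calcium via Fluo-8 no-wash fluorescent dye | Read-out: % inhibition of ATP-induced calcium mobilization | Benchmarks: Low control ATP plus DMSO, high control DMSO only | Replicates: Singlicate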
Each line names hits and unclear results; the compound was inactive in the other large screens.

Cc1ccc(/C(O)=C2/C(=O)C(=O)N(c3ccccn3)C2c2cccc([N+](=O)[O-])c2)cc1 (centres undefined)	none
CN(C)S(=O)(=O)c1ccc(C(=O)Nc2ccn(C)n2)cc1	none
O=C(Nc1ccc2c(c1)OCCO2)C1CCCN1S(=O)(=O)c1cccc2cccnc12 (centres undefined)	none
NC1CCN(c2nc3c(cc2F)c(=O)c(C(=O)O)cn3-c2ccc(F)cc2F)C1 (centres undefined)	none
COCc1cc(C)nc2sc(C(=O)Nc3ccc(OC)cc3)c(N)c12	none
CN(C)S(=O)(=O)c1cccc(NC(=O)c2ccc3c(c2)S(=O)(=O)N=C2CCCCCN23)c1	none
COc1ccc(/C=N/N2C(=O)c3ccccc3C2=O)cc1	none
CCN1CCCC1CNC(=O)c1cc2c(C)nc3ccccc3c2o1 (centres undefined)	none
Cc1ccnc(NC(=O)c2cc3ccccc3o2)c1	OX1R antag-2 53
CCC1Sc2ccc(S(=O)(=O)CCC(=O)NCc3ccco3)cc2NC1=O (centres undefined)	none
CCCCNc1c(-c2cccc(-c3cc(C(C)=O)cs3)c2)nc2ccc(C)cn12	none
CC(C)(CO)NCc1c(OCc2ccc(Cl)cc2)ccc2ccccc12	none
Cn1cccc1CC(=O)N/N=C/c1cccc2ccccc12	none
O=C1/C(=C/c2ccc(N3CCCC3)cc2)NC(=S)N1C1CC1	OX1R antag-1 106, OXTR ag 115, V1R ag counter 84, CHO parental Ca 58
CC(=O)Nc1cccc(C(=O)OCC(=O)NNC(=O)c2ccc([N+](=O)[O-])cc2)c1	OX1R antag-2 52.1
Cc1cc(NC(=O)CSc2ncnc3sc(C)c(C)c23)no1	none
Cc1c(=O)n(OCc2cccc(F)c2)c2ccccc2[n+]1[O-]	OX1R antag-2 41.5
Cc1noc(C)c1COc1ccc(C(=O)OCC(=O)Nc2ccc(C(=O)N(C)C)cc2)cc1	none
O=C1c2ccccc2C(=O)c2c1cccc2N(CCO)CCO	OX1R antag-2 58.9
O=C(NCc1ccccc1C(F)(F)F)c1cccc2c1C(=O)c1ccc(N3CCCCC3)cc1S2(=O)=O	OXTR ag 24, V1R ag counter 25
COc1ccc(CCNC(=O)c2ccc(=O)[nH]n2)cc1OC	CHO parental Ca 40
CC1CC(C)CN(C(=O)COC(=O)c2ccc3ccccc3n2)C1 (centres undefined)	none
CCN(CC)S(=O)(=O)c1ccc(N2CCOCC2)c(NC(=O)c2[nH]c(C)c(C(C)=O)c2C)c1	none
Cc1cc(CNC(=O)COC(=O)C2CC3CCCC(C2)C3=O)cc(C)c1O (centres undefined)	none
COc1ccc(C)cc1NC(=O)CSc1nc2scc(C)c2c(=O)[nH]1	OX1R antag-2 71.1
O=C(NC(CC(=O)N1CCN(c2ccccc2O)CC1)c1ccccc1)c1ccccc1Cl (centres undefined)	none
c1csc(-c2nc(NCC3CCCO3)c3ccccc3n2)c1 (centres undefined)	OX1R antag-2 68.4
CC(C)n1cc(CN2CCCC(C(=O)Nc3cccc(-c4cc5ccccc5[nH]4)c3)C2)cn1 (centres undefined)	OXTR ag 24.4, V1R ag counter 25.9
C/C(=N/NC(=O)CN(c1ccccc1)S(=O)(=O)c1ccccc1)c1ccccc1O	OX1R antag-2 49.7
O=C(CCN1CCOCC1)NNC(=O)c1ccc(Cl)c([N+](=O)[O-])c1	none
CCCCN(C)CCNC(=O)C1CCN(S(=O)(=O)c2cccc3nsnc23)CC1	OX1R antag-2 49
Oc1ccc(N=Nc2ccc3c(c2)OCCO3)c2ncccc12	OX1R antag-1 50.5, CHO parental Ca 50.8
O=C(NNC(=S)NC(=O)c1ccccc1Cl)c1cccc([N+](=O)[O-])c1	OXTR ag 28.4, V1R ag counter 23.1
CSc1cccc(N2CC(C(=O)N(Cc3nnc(-c4ccccc4Cl)o3)C3CC3)CC2=O)c1 (centres undefined)	OX1R antag-2 58
Cc1cc(C)c2c(=O)n(CC(=O)Nc3ccc(Cl)cc3)sc2n1	OX1R antag-1 45.2, OXTR ag 32.2, V1R ag counter 30.3, CHO parental Ca 56.0
Cc1cccn2c(=O)c3cc(C(=O)NCC4CCCO4)c(=N)n(C4CCCC4)c3nc12 (centres undefined)	OX1R antag-2 59
CC1=C(C(=O)OC(C)C)C(c2cccs2)C(C(=O)OC(C)C)=C(C)N1	none
Cc1ccc2nc(-c3ccc4c(c3)OCCO4)cn2c1	none
Cc1cc(C)c(N=C2CCCN2Cc2ccccc2)c(C#N)c1	CHO parental Ca 40
COC(=O)C1=C(C(=O)OC)[C@@H]2N(Cc3ccccc3)c3ccccc3[C@@]23C[C@@H](C(=O)OC)N(C(=O)NC(C)(C)C)C3=N1	none
CCn1c(SCC(=O)NC2CCCc3ccccc32)nnc1-c1cccs1 (centres undefined)	OX1R antag-2 70
COc1ccc(C(=O)NNC(=S)Nc2ccccc2)cc1	none
C[C@H]1CC[C@H]2C(=O)N3[C@H](c4ccccc4Br)[C@@H](C)CC[C@H]3C(=O)N2[C@@H]1c1ccccc1Br	OX1R antag-2 75
O=C(COC(=O)c1cc[n+]([O-])cc1)Nc1ccc(SC(F)F)cc1	none
CCC1CCCCN1CCCNC(=O)c1cn(CC)c2ccc(S(=O)(=O)N(C)C3CCCCC3)cc2c1=O (centres undefined)	none
COc1cccc(NC(=O)CCN2C(=O)c3ccc([N+](=O)[O-])cc3C2=O)c1	OX1R antag-2 49.6
CC(=O)N1CCc2c(sc(NC(=O)C3CCCN3S(=O)(=O)c3cccs3)c2C(N)=O)C1 (centres undefined)	OX1R antag-2 39
O=S(=O)(Nc1nc2ccccc2nc1Cl)c1cccc(C(F)(F)F)c1	OX1R antag-2 50
O=c1c(O)c(-c2cccs2)oc2ccccc12	OXTR ag 35, V1R ag counter 59, CHO parental Ca 49
Cc1cc2nc(/C(C#N)=C\c3ccc(-c4ccccc4C(=O)O)o3)[nH]c2cc1C	none
Cc1nn(CC(=O)NC(=O)NC2CCCCC2C)c(=O)c(C#N)c1C (centres undefined)	none
COc1cc(/C=C/C(=O)O)cc(S(=O)(=O)Nc2ccc3c(c2)CCC3)c1OC	none
COc1cc(NC(=O)c2cccc(S(=O)(=O)N3CCCCC3)c2)cc(OC)c1OC	none
N=c1c(C(=O)NCC2CCCO2)cc2c(=O)n3ccccc3nc2n1C1CCCC1 (centres undefined)	OX1R antag-2 45
Cc1[nH]c2ccccc2c1CCNC(=O)c1ccc2c(c1[N+](=O)[O-])C(=O)c1ccccc1C2=O	OX1R antag-2 70.6
CCC1CCCCN1CCCNC(=O)CNC(=O)c1nn(-c2ccc(OC)c(Cl)c2)c(=O)c2ccccc12 (centres undefined)	none
NS(=O)(=O)c1ccc(N=Nc2c[nH]c(=O)c(O)c2)cc1	OX1R antag-2 42
CC(C)Cn1c(SCC(=O)N2CCc3ccccc3C2)nc2cc(Cl)ccc2c1=O	none

Screening results from PubChem BioAssay.
